Measurements: ChEMBL document CHEMBL1177649, “Synthesis and structure-affinity relationships of novel small molecule natural product derivatives capable of discriminating between serotonin 5-HT1A, 5-HT2A, 5-HT2C receptor subtypes” (Bioorg Med Chem, 2010)

Assays:
Type in all cases: cell-based
[1] = target: T1, 5-hydroxytryptamine receptor 2C (Homo sapiens, UniProt P28335); assay: Displacement of [3H]mesulergine from human cloned 5HT2C receptor expressed in HEK293 cells after 90 mins by liquid scintillation counting
T1 sequence (P28335 whole entry): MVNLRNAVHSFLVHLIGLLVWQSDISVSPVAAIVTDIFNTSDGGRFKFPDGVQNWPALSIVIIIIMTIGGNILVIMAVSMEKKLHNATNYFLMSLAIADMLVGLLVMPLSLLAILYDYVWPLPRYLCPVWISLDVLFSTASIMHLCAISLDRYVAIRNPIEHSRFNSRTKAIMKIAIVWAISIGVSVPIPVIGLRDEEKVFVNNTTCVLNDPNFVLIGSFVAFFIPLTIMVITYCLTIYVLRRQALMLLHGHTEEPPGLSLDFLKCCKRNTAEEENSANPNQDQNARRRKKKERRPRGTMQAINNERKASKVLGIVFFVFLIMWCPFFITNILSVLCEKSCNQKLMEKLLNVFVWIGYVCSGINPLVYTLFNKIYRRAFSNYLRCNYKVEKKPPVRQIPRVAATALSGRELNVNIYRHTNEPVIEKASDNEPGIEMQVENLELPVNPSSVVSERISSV

[2] = target: T2, 5-hydroxytryptamine receptor 2A (Homo sapiens, UniProt P28223); assay: Displacement of [3H]methylspiperone from human cloned 5HT2A receptor expressed in HEK293 cells after 90 mins by liquid scintillation counting
How it was run: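 Nonspecific binding defined with 5 μM mianserin. Compounds in DMSO or DMSO:0.01 N HCl, non-aqueous solvent ≤1:300. Incubated ≥90 min at 25°C, then filtered. Ki from IC50 by Cheng-Prusoff, with the curve bottom fixed at zero for partial displacement. Geometric mean ± SD of 3–4 experiments in triplicate.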

[3] = target: T3, 5-hydroxytryptamine receptor 1A (Homo sapiens) (UniProt P08908); assay: Displacement of [3H]MPPF from human cloned 5HT1A receptor expressed in HEK293 cells at 3 uM after 90 mins by liquid scintillation counting
T3 sequence (whole entry): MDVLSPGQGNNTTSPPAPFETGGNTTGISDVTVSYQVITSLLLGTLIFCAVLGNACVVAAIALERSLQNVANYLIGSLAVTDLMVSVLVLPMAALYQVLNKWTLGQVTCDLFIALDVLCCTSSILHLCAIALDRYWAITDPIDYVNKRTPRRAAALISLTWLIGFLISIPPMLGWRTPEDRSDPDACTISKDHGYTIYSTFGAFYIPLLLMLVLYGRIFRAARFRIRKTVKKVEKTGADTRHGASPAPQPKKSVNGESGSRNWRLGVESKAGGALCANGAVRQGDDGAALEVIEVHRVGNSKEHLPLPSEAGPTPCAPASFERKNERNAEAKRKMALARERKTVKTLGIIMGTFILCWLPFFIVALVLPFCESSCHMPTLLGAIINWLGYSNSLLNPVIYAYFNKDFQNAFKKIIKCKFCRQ
How it was run: (§1)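 Crude membranes from HEK293 cells stably expressing the receptor (G418 selection) in 50 mM Tris, pH 7.4. Radioligand targeted at ~500 pM. Compound added from a 3 mM DMSO stock diluted 1:1000. Nonspecific binding defined with 5 μM NAN-190 (5-HT1A) or 5 μM mianserin (5-HT2C). Incubated ≥90 min at 25°C, then filtered through PEI-soaked GF/C filters. Percent displacement of specific binding; triplicates, 3–4 experiments.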

[4] = target: T4, 5-hydroxytryptamine receptor 2C (Homo sapiens) (UniProt P28335); assay: Displacement of [3H]mesulergine from human cloned 5HT2C receptor expressed in HEK293 cells at 3 uM after 90 mins by liquid scintillation counting; how it was run: as §1
T4 sequence (whole entry): T1 sequence (P28335 whole entry)

[5] = target: T2, 5-hydroxytryptamine receptor 2A; assay: Displacement of [3H]methylspiperone from human cloned 5HT2A receptor expressed in HEK293 cells at 3 uM after 90 mins by liquid scintillation counting
How it was run: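 Crude membranes from HEK293 cells stably expressing the receptor (calcium phosphate transfection, G418-selected clones), in 50 mM Tris pH 7.4. Single-point screen: 3 mM DMSO stock diluted 1:1000. Radioligand targeted at about 500 pM, nonspecific binding defined by 5 μM mianserin. Incubated at least 90 min at 25°C, then filtered on PEI-soaked GF/C filters and washed cold. Percent specific displacement, triplicates, 3–4 experiments.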

T2 sequence (P28223 whole entry): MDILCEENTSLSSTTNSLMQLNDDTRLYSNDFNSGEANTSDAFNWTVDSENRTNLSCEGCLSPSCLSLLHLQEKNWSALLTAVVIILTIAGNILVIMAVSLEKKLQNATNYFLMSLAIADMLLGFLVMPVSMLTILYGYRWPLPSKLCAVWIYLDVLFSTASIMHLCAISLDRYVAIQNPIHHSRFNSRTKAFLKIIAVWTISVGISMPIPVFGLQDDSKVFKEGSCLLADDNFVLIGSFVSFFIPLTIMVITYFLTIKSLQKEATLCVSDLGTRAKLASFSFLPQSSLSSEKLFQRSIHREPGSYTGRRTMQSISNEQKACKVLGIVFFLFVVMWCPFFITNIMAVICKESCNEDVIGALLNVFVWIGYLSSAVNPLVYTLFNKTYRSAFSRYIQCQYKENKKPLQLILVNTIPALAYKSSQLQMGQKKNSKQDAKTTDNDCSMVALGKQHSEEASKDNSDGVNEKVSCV

SMILES | Ki [1] [nM] | Ki [2] [nM] | Activity [3] [%] | Activity [4] [%] | Activity [5] [%]
O=C(Nc1cccnc1)N1CCc2cc(I)c(Cl)cc21 | 3.2 | – | – | – | –
O=C(Nc1cccnc1)N1CCc2ccccc21 | – | > 10000 | – | – | –
CN1C(=N)NC(=O)/C1=C\c1c[nH]c2cc(F)ccc12 | – | – | 0 | 1 | 6
CCN1C(=N)N(C)/C(=C\c2c[nH]c3ccc(Br)cc23)C1=O | – | – | 0 | 18 | 9
CN1C(=N)NC(=O)/C1=C\c1c[nH]c2ccc(F)cc12 | – | – | 0 | 19 | 0
CCN1C(=N)N(C)/C(=C\c2c[nH]c3ccc(I)cc23)C1=O | – | – | 15 | 46 | 35
CN1C(=N)NC(=O)/C1=C\c1c[nH]c2ccc(Cl)cc12 | – | – | 9 | 0 | 9
CN1C(=N)N(C)/C(=C/c2c[nH]c3cc(Cl)ccc23)C1=O | 166 | – | 3 | 49 | 0
CN1C(=N)N(C)/C(=C/c2c[nH]c3cc(F)ccc23)C1=O | – | 235 | 2 | 0 | 79
Cc1ncccc1Oc1ccc(NC(=O)N2CCc3cc(Br)ccc32)cn1 | 3.2 | 3980 | – | – | –
CN1C(=N)NC(=O)/C1=C\c1c[nH]c2ccccc12 | – | – | 0 | 6 | 0
CN1C(=N)NC(=O)/C1=C\c1c[nH]c2cc(Cl)ccc12 | – | – | 1 | 0 | 0
Cc1cc2c(cc1I)N(C(=O)Nc1cccnc1)CC2 | 3.2 | – | – | – | –
CCN1C(=N)N(C)/C(=C/c2c[nH]c3cc(Br)ccc23)C1=O | – | – | 0 | 49 | 0
CN1C(=N)N(C)/C(=C/c2c[nH]c3cc(Cl)c(Cl)cc23)C1=O | 46 | – | 0 | 79 | 12
CN1C(=N)N(C)/C(=C/c2c[nH]c3ccc(Br)cc23)C1=O | – | – | 18 | 64 | 37
CN1C(=N)NC(=O)/C1=C\c1c[nH]c2ccc(Br)cc12 | – | – | 6 | 0 | 0
CN1C(=N)N(C)/C(=C/c2c[nH]c3ccc(Cl)cc23)C1=O | – | – | 9 | 43 | 22
CN1C(=N)N(C)/C(=C/c2c[nH]c3ccc(F)cc23)C1=O | – | – | 4 | 0 | 10
CN1C(=N)N(C)/C(=C/c2c[nH]c3cc(Br)ccc23)C1=O | 2200 | – | – | – | –
Cc1ncccc1Oc1ccc(NC(=O)N2CCc3cc(I)ccc32)cn1 | 3.2 | – | – | – | –
CN1C(=N)NC(=O)/C1=C\c1c[nH]c2cc(Cl)c(Cl)cc12 | – | – | 4 | 10 | 0
